Compound activity: PubChem, The Scripps Research Institute Molecular Screening Center
Shown are actives, neighbours in structure and some others; about 1.9% of the full set was active somewhere.
NPY-Y1 PAM-ag = human NPY-Y1 potentiation or agonism, primary screen | AID 1304 | activation, % at 3.6 µM | P25929 | 0.37% of 220,000 active | NPY-Y1 expressing cells, potentiator/agonist activation; in the data active means activation above about 33%, passing the limit was not always enough;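 further: cells stimulated with NPY at EC10 then isoproterenol at EC100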
NPY2 pot ag = human NPY-Y2 potentiation or agonism, primary screen; activation, % at 3.6 µM; cells expressing NPY-Y2, potentiator/agonist read-out; AID 1359; 0.45% of 220,000 active; in the data active means activation above about 27%;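 further: cells stimulated with NPY near EC25 plus isoproterenol at EC100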
Target sequence (P49146 whole entry, looked up): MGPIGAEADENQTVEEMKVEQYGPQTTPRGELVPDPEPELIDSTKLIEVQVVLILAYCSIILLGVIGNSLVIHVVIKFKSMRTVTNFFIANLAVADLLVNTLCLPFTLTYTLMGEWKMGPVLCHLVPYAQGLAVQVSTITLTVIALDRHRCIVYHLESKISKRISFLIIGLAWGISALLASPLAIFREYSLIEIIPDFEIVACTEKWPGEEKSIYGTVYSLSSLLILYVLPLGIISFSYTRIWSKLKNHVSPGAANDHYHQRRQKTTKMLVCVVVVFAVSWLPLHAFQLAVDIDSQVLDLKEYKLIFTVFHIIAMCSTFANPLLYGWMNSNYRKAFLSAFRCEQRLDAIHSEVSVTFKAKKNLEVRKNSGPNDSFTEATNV
NPY-Y1 antag = antagonists of human neuropeptide Y receptor Y1. HEK293-CNG Y1 cells, membrane potential fluorescence; NPY at EC95, then isoproterenol. 1% of 200,000 active. inhibition, % at 3.6 µM. AID 1040. P25929;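 active means inhibition above the campaign mean inhibition of all tested compounds plus 3 SD, cut at about 20% in these data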
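Material: HEK293 Y1/CNG channel cell line | Also added: NPY (25 nM), isoproterenol (1 µM), Ro 20-1724 (25 µM) | Compound: One concentration, 3.6 µM, in 0.4% DMSO | Schedule: 3 h dye uptake, 1 h room-temperature compound, 45 min post-isoproterenol | Signal: Membrane-potential fluorescent dye readout | Read-out: % inhibition of NPY effect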
NPY-Y2 antag = blocks the human neuropeptide Y Y2 receptor; NPY-Y2 expressing cells, antagonist mode; 0.99% of 140,000 active; P49146; AID 793; inhibition, % at 2.7 µM; in the data active means inhibition above about 17%
Hits are given with their value; 0 = inactive; - = no result given.

SMILES	NPY-Y1 PAM-ag	NPY2 pot ag	NPY-Y1 antag	NPY-Y2 antag
Cc1ccn2c(Nc3ccccc3C)c(-c3ccccn3)nc2c1	40.9	30.3	0	-
COc1ccc(C(NC(=O)c2c(F)c(F)c(F)c(F)c2F)c2ccccc2)cc1 (centres undefined)	63	35	0	0
O=C(NC1CCCCCCC1)C1c2ccccc2C(=O)N1Cc1cccs1 (centres undefined)	0	0	33	31
Cc1cccc(OCCn2c(-c3ccco3)nc3ccccc32)c1	0	0	26.2	20.3
CCc1ccc2c(c1)C1(SC(NC(C)=O)=NN1C(C)=O)C(=O)N2CC (centres undefined)	0	0	0	-
OC(COc1ccc(C2C=CCC2)cc1)CN1CCCCC1 (centres undefined)	59.7	73.1	0	0
Cc1ccc(S(=O)(=O)Nc2ccc3c4c(cccc24)CC3)c(C)c1	0	0	0	0
O=C(Cc1ccc(Br)cc1)Nc1ncc([N+](=O)[O-])s1	50	62	-	-
c1cc2c3c(cccc3c1)NC1(CCC3(CC1)Nc1cccc4cccc(c14)N3)N2	60	56	-	-
CC1(C)Cc2c(cnn2-c2ccccc2)C(=O)/C1=N\NC(=O)c1ccccc1N	0	0	0	0
Cc1cc(C)cc(N(C(=O)c2sc(C)nc2C)C(C(=O)NC(C)(C)C)c2ccncc2)c1 (centres undefined)	0	0	0	-
Nc1c2ccccc2nc2ccccc12	64	51	-	-
Cn1nc(C(F)(F)F)c(-c2ccc(Br)cc2)c1NC(=O)Nc1ccc(F)cc1F	108	99	-	-
Cc1c(C(=O)N/N=C/c2cccnc2)sc(=S)n1C	57	54	0	0
O=C(Nc1cccc(Cl)c1N1CCCC1)c1ccc(Br)o1	0	0	33.0	33.0
O=C1NC(c2ccccc2OC(F)F)Oc2ccccc21 (centres undefined)	46.1	56.5	0	-
COC(=O)CSc1nc2ccc(NC(C)=O)cc2s1	68	62	0	0
CC(=O)NC(Nc1c(C)n(C)n(-c2ccccc2)c1=O)C(Cl)(Cl)Cl (centres undefined)	0	0	0	-
Cc1cc(C)c(C(=O)CSc2nnc(N)s2)c(C)c1	0	0	0	-
CCN1CCN(c2c(/C=C3\SC(=S)N(Cc4ccco4)C3=O)c(C)c(C#N)c(=O)n2C)CC1	0	0	-	-
CCc1cc(C(=O)N2CCCC(C(=O)c3cccc4ccccc34)C2)n(C)n1 (centres undefined)	0	0	0	-
CC(C)NCC(O)Cn1c2c(c3ccccc31)CCc1c-2cnn1-c1ccccc1 (centres undefined)	49.9	43.0	0	0
Cc1nc(N2CCOCC2)c2c(C)c(C(=O)Nc3ccccc3C(F)(F)F)sc2n1	0	0	20.4	-
COc1ccc(-c2cn(-c3ccccc3)c3[n+]2CCS3)cc1	0	0	0	0
Cn1c(=O)c2c(ncn2CC(O)CNc2ccc(F)cc2)n(C)c1=O (centres undefined)	0	0	-	-
SMILES	NPY-Y1 PAM-ag	NPY2 pot ag	NPY-Y1 antag	NPY-Y2 antag
O=C(Cc1nc2ccccc2[nH]1)c1cccc([N+](=O)[O-])c1	0	0	-	-
Cn1nc(NC(=O)CC23CC4CC(CC(C4)C2)C3)c2c(F)cccc21	0	0	-	-
CS(=O)(=O)c1nc(-c2ccc(Br)cc2)cc(-c2ccccc2)c1C#N	0	0	0	0
Cc1cccc(NC(=O)c2cc(N3CCOCC3)nc3ccccc23)c1	0	0	0	0
COC(=O)[C@H](CC(C)C)NC(=O)Nc1ccc(S(N)(=O)=O)cc1	0	0	-	-
O=C(CCCOc1ccccc1)Nc1ccc(Br)cc1	0	0	22.2	0
Cc1onc(-c2ccccc2)c1C(=O)Nc1ccc(S(=O)(=O)NC(C)(C)C)cc1	0	0	0	-
CCc1cc(C(=O)c2ccc(C)cc2)c(NC(=O)CCl)s1	42.5	35.3	0	0
O=C(c1ccc(F)cc1)N(NC(=O)C(O)(c1ccccc1)c1ccccc1)c1ccccc1	0	0	49	30
COc1cc2c(cc1OC)C(=S)NC(C)(C)C2	103.3	46.1	0	0
CC(C)C(=O)N1CCN(c2ccccc2NC(=O)Cc2ccc(Cl)cc2)CC1	0	0	43.5	20.4
COc1ccc(OCc2cc(C(=O)O)c(C)o2)cc1	0	0	-	-
CCC(C)(C)n1nnnc1C(c1cc(OC)ccc1OC)N1CCN(Cc2ccccc2)CC1 (centres undefined)	0	0	20	-
COc1cccc(-n2c(SCC(N)=O)nnc2-c2ccncc2)c1	0	0	0	0
O=C(c1ccccc1)c1ccc(OCC(O)CN2CCCCC2)cc1 (centres undefined)	0	0	0	0
Cc1ccc2c(c1)N(CC(=O)NC1CCC(C)CC1)C(=O)CO2 (centres undefined)	0	0	0	0
CC(NC(=O)c1ccc(OC2CCN(S(=O)(=O)N(C)C)CC2)cc1)C1CC1 (centres undefined)	0	0	0	-
CN(c1cccc(Cl)c1)S(=O)(=O)c1cccc(C(=O)Nc2nc3ccccc3[nH]2)c1	0	0	30	27
CCOCCCNC(=O)c1ccc(N2CCCC2)c(NS(=O)(=O)c2ccc(C)cc2)c1	57.8	32.8	0	-
N=c1n(CCN2CCCCC2)c2ccccc2n1CC(O)c1ccc(Cl)c(Cl)c1 (centres undefined)	0	0	36	53
FC(F)(F)c1nc(-c2cccnc2)ncc1-c1nnnn1-c1ccccc1	0	0	0	0
Cc1nc2c3cc(Cl)ccc3n(CCN3CCCCC3)c2s1	0	0	25.1	33.3
O=C1c2cccc([N+](=O)[O-])c2C(=O)N1c1ccccc1	0	0	0	0
Cn1nc(OCC(=O)O)cc1C(F)(F)F	0	0	-	-
O=C(NN(C(=O)c1ccccc1)c1ccccc1)c1ccccc1	0	0	-	-
SMILES	NPY-Y1 PAM-ag	NPY2 pot ag	NPY-Y1 antag	NPY-Y2 antag
CCS(=O)(=O)Nc1ccc(C2=NN(C(=O)c3ccco3)C(c3cccc(F)c3)C2)cc1 (centres undefined)	0	35	0	-
CCN(CC)CC(=O)Nc1ccc([N+](=O)[O-])cc1	0	0	0	-
O=[N+]([O-])c1ccc(C2CCCC/C2=N/OCc2ccccc2F)c([N+](=O)[O-])c1 (centres undefined)	0	0	21	18
CCNc1nc2ccccc2[nH]1	0	0	0	0
CCOC(=O)CSc1nc2ccc(N)cc2s1	56	34	0	0
CCCCCCCCCCn1c2c(c(=N)c3c1CCC3)CCC2	0	0	92	51
CC1CCN(C2=C(NS(=O)(=O)c3ccccc3)C(=O)c3ccccc3C2=O)CC1	95.4	77.5	-	-
COc1ccc([N+](=O)[O-])cc1NC(=O)CCCOc1ccccc1	0	0	0	0
COc1ccc([C@H](C)NC[C@H](O)c2ccc(O)c(NC=O)c2)cc1	58.6	79.4	0	-
CC(=O)c1c(C)c(C)c2n1CCn1c(C)ccc1-2	0	0	-	-
CCOc1ccc2c(c1)-c1c(ssc1=S)C(C)(C)N2	44	45	0	0
CCOC(=O)c1ccc(Nc2nnc(C)c3ccccc23)cc1	0	0	-	-
Cc1c(/C=N/NC(=O)c2cccs2)c2ccccc2n1Cc1ccccc1Cl	0	0	-	-
CCn1c(NCc2cccc(OC)c2OC)nc2ccccc21	0	0	0	0
COC(=O)C1=C(C)NC2=C(C(=O)CCC2)C1c1cccs1 (centres undefined)	0	0	0	0
CCCCN(CCCC)CC(O)COc1ccccc1Br (centres undefined)	0	0	40	26
